Scp-1 inhibitor = blocks human Scp-1 phosphatase activity; 0.88% of 340,000 active; inhibition, % at 20 µM; Q9GZU7; Recombinant Scp1, phosphopeptide, malachite green phosphate absorbance;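 active means inhibition above about 50% at 20 µM, limit read from the data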;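 further: plate controls were DMSO wells with enzyme for no effect and wells lacking enzyme for full effect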
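Test system – truncated SCP-1 phosphatase (76-261aa) · Reagent – Phosphorylated 17-residue peptide substrate · Incubation – 45 min room-temperature reaction, 5 min colour, 30 min stabiliser · Detection – colorimetric phosphate reagent with accelerator and stabiliser, absorbance at 630 nm · Measure – % inhibition at 20 µM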
STEP inh = STEP (human) phosphatase inhibition; P54829; recombinant STEP, OMFP fluorogenic substrate, fluorescence; inhibition, % at 20 µM; 0.25% of 360,000 active;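 active means inhibition at 20 µM, scaled per plate between control wells, above about 37%, limit read from the data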;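 further: 0% = DMSO with enzyme and substrate and 100% = substrate only without enzyme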
Target sequence (P54829 whole entry, looked up): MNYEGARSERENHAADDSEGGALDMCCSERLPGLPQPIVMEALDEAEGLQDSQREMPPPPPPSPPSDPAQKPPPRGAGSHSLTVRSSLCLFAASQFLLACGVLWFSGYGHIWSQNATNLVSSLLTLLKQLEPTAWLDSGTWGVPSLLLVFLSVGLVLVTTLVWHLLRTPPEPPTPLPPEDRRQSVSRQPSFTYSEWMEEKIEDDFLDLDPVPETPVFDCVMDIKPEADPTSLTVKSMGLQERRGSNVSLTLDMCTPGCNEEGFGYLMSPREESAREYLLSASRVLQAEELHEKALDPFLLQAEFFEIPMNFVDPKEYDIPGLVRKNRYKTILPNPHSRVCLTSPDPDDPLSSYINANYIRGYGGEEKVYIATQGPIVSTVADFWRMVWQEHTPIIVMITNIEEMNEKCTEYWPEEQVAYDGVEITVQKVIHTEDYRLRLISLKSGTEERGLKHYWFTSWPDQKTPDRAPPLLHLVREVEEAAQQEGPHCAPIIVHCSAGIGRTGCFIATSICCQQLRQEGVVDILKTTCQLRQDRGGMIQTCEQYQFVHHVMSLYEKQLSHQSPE
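medium = Bis-Tris buffer pH 6.0, 2.5 mM DTT, 0.005% Tween 20 | test system = STEP (striatal-enriched tyrosine phosphatase) enzyme, cell-free | measure = normalized % inhibition | compound dosing = 20 µM, 1% DMSO | also added = 25 µM OMFP | schedule = reaction 20 min, ambient temperature | measured by = fluorescence read at 480 nm ex / 540 nm em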
LMPTP inh = LMPTP (human) inhibition; P24666; recombinant LMPTP-A, OMFP fluorogenic substrate, fluorescence intensity; inhibition, % at 20 µM; 0.22% of 360,000 active;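 active means compounds that cut the enzyme signal by at least half of the control window in the single-dose screen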;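 further: plate controls were DMSO wells with enzyme plus substrate for no effect and substrate without enzyme for full effect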
Target sequence (P24666 whole entry, looked up): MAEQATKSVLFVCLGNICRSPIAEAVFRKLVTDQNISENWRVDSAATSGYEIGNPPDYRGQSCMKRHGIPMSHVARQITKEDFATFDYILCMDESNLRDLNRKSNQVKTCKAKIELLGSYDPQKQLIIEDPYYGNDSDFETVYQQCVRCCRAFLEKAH
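Test system – LMPTP-A enzyme · Amount – LMPTP-A at 0.625 nM final in the reaction · Buffer or medium – Bis-Tris pH 6.0, DTT, detergent · Reagent – OMFP 400 µM · Doses – single 20 µM dose · Schedule – reaction 50 min, room temperature, dark · Detection – fluorescence intensity of OMFP turnover product · Evaluation – percent inhibition versus substrate-only and uninhibited controls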
Rpn11 inh = blocks the human proteasome subunit Rpn11; O00487; human 26S proteasome, Ub4-pepOG fluorescence polarization; 20S core pre-blocked with epoxomicin; inhibition, % at 20 µM; 0.59% of 360,000 active; AID 588493;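 active means inhibition at 20 µM, scaled to each plate's controls, above about 33%, limit read from the data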
DNMT1 block = DNMT1 (human) enzyme inhibition. P26358. DNMT1 molecular beacon, Hinp1I cleavage, fluorescence. inhibition (reported as % activation of signal), % at 10 µM. AID 588458. 0.83% of 360,000 active; in the data active means inhibition above about 50%
Scp1 confirm = confirmation of human Scp-1 phosphatase inhibitors. shares compounds with Scp-1 inhibitor. recombinant SCP-1 catalytic domain, phosphate release, malachite green absorbance. inhibition, % at 20 µM. 61% of 2,500 active. AID 540281;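 further: plate controls were DMSO with enzyme for no effect and buffer wells lacking enzyme for full effect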
MG interference = counter-screen for Scp-1 inhibitors: colorimetric interference. shares compounds with Scp-1 inhibitor. apparent inhibition (interference), % at 20 µM. 2,500 tested, under 10 active. Colorimetric interference counterscreen, malachite green absorbance 630 nm;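 further: compounds added after enzyme reaction finished so only phosphate colour detection is probed; plate controls were DMSO wells with completed Scp-1 reaction for no effect and substrate wells lacking enzyme for full effect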
Scp-1 Tm shift = Scp-1 (human) binding by thermal shift | thermal shift relative to vanadate control, % at 40 µM | AID 540329 | shares compounds with Scp-1 inhibitor | 25% of 1,500 active | Recombinant SCP1, Sypro Orange thermal shift Tm;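 active means substances whose mean melting-temperature shift, as a percentage of the reference inhibitor's shift, reaches about 5.3%, limit read from the data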;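 further: 0% = Tm of DMSO wells and 100% = Tm with sodium orthovanadate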
Beacon interf DR = counter-screen for DNMT1 inhibitors: spectral interference, dose response; IC50, µM; shares compounds with DNMT1 block; molecular beacon fluorescence; 200 tested, under 10 active; call rule not given here
DNMT1 confirm = confirmation of human DNMT1 inhibitors | 8% of 2,300 active | shares compounds with DNMT1 block | DNMT1 molecular beacon HinP1I cleavage, fluorescence | inhibition, % at 10 µM;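 active means average inhibition of at least 30% in the single-concentration confirmation test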
Beacon interf = shows spectral interference in the DNMT1 beacon assay. shares compounds with DNMT1 block. DNMT1 molecular beacon spectral interference counterscreen, fluorescence 485/520. AID 602387. 1% of 2,300 active. activation (fluorescence interference), % at 10 µM;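 active means activation of at least 30% at 10 µM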;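 further: DNMT1 catalytic domain with a HinP1I cleavage step and a FAM/dabcyl DNA beacon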
* marks the source's active call; other numbers are inactive results. An excerpt weighted towards active compounds, which were near 2% of everything screened.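 How the source made its calls, unless noted: active means inhibition of at least 30% at 20 µM; inactive means the rest.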

What do the screens show for `Cc1ccc(C)c(NC(=O)CSc2n[nH]c(-c3ccccn3)n2)c1`?
Scp-1 inhibitor: -0.6; STEP inh: 1.2; LMPTP inh: 0.2; Rpn11 inh: 8.4; DNMT1 block: 1.9

How did Cc1ccc(Cl)cc1N1CCN(C(=O)CN(c2ccccc2)S(=O)(=O)N(C)C)CC1 do in these assays?
Scp-1 inhibitor: 67.5*; STEP inh: 22.6; LMPTP inh: 23.8; Rpn11 inh: -2.4; DNMT1 block: 65.3*; Scp1 confirm: 70.1*; MG interference: -11.4; Scp-1 Tm shift: -11.4; DNMT1 confirm: 2.6; Beacon interf: 0.6

Results for Cc1c2ccccc2cc[n+]1CCCS(=O)(=O)[O-] ?
Scp-1 inhibitor: -3.7; STEP inh: 0.0; LMPTP inh: -1.8; Rpn11 inh: -2.1; DNMT1 block: 1.7

Results for C=C(C)C(=O)Nc1cccc(C2=NOC3(C2)C[C@@H](C(N)=O)N(C(=O)CC(c2ccccc2)c2ccccc2)C3)c1 (stereo partly specified) ?
Scp-1 inhibitor: 62.5*; STEP inh: 0.9; LMPTP inh: 1.2; Rpn11 inh: -7.6; DNMT1 block: 101.4*; Scp1 confirm: 56.8*; MG interference: -15.6; Scp-1 Tm shift: -30.6; DNMT1 confirm: 19.4; Beacon interf: 2.5

How did O=C1CN(C(=O)CN2CCN(S(=O)(=O)c3ccccc3)CC2)c2ccccc2N1 do in these assays?
STEP inh: 3.2; LMPTP inh: -0.5; Rpn11 inh: -5.0; DNMT1 block: 1.0

How did O=C(COc1cccnc1[N+](=O)[O-])Nc1ncc(Cl)cc1Cl do in these assays?
Scp-1 inhibitor: 62.2*; STEP inh: 1.3; LMPTP inh: 10.1; Rpn11 inh: -29.3; DNMT1 block: 82.7*; Scp1 confirm: 62.6*; MG interference: -13.1; Scp-1 Tm shift: 10.0*; DNMT1 confirm: 3.5; Beacon interf: -2.2

Results for CCc1ccc(NC(=O)COC(=O)/C=C/c2ccco2)cc1 ?
Scp-1 inhibitor: 67.4*; STEP inh: 17.5; LMPTP inh: 4.8; Rpn11 inh: -1.4; DNMT1 block: 50.1*; Scp1 confirm: 62.6*; MG interference: -0.5; Scp-1 Tm shift: 0.2; DNMT1 confirm: 3.1; Beacon interf: 2.5

Results for O=C(N/N=C/c1ccc2c(c1)OCO2)c1cc(-c2ccco2)nc2ccccc12 ?
Scp-1 inhibitor: 67.5*; STEP inh: 4.8; LMPTP inh: 12.0; Rpn11 inh: -9.8; DNMT1 block: 71.7*; Scp1 confirm: 45.5*; MG interference: -14.5; Scp-1 Tm shift: 5.1; DNMT1 confirm: 5.1; Beacon interf: 0.8

What do the screens show for `COCCN(C(=S)Nc1ccc(OC)cc1)C1CCN(C(C)C)CC1`?
Scp-1 inhibitor: -0.2; STEP inh: 5.0; LMPTP inh: -3.1; Rpn11 inh: -7.6; DNMT1 block: 1.6

What do the screens show for `Cc1ccc(C(O)c2ncc(-c3ccccc3Cl)[nH]2)c(C)c1` (stereo unspecified)?
STEP inh: -1.0; LMPTP inh: 0.0; Rpn11 inh: -1.0; DNMT1 block: -4.4

What do the screens show for `Cc1ccc(C2=NN(C(=O)CCl)C(c3ccco3)C2)o1` (stereo unspecified)?
Scp-1 inhibitor: 3.7; STEP inh: -1.5; LMPTP inh: -0.9; Rpn11 inh: -0.7; DNMT1 block: 6.5

Results for Cc1ncc([N+](=O)[O-])n1CCOC(=O)c1cc(Cl)cc(Cl)c1N ?
Scp-1 inhibitor: 61.6*; STEP inh: 3.0; LMPTP inh: 5.8; Rpn11 inh: -6.0; DNMT1 block: 60.5*; Scp1 confirm: 68.2*; MG interference: -11.4; Scp-1 Tm shift: 12.0*; DNMT1 confirm: 4.0; Beacon interf: 3.2

How did Cc1ccsc1/C=C/C1=Cc2c(sc(NC(=O)CSc3n[nH]c(N)n3)c2C#N)C(C)(C)C1 do in these assays?
Scp-1 inhibitor: 58.2*; STEP inh: 11.8; LMPTP inh: 10.0; Rpn11 inh: 17.2; DNMT1 block: 89.7*; Scp1 confirm: 25.3; MG interference: -14.2; DNMT1 confirm: 4.3; Beacon interf: 1.1

Results for C[C@H]1c2cccc(O)c2C(O)=C2C(=O)C3(O)C(O)=C(C(N)=O)C(=O)[C@@H](N(C)C)[C@@H]3[C@@H](O)[C@@H]21 (stereo partly specified) ?
Scp-1 inhibitor: -14.5; STEP inh: -1.9; LMPTP inh: 0.7; Rpn11 inh: -7.9; DNMT1 block: -2.1

What do the screens show for `CCOC(=O)N1CCC(N2CCCC(C(=O)c3cccc(OC)c3)C2)CC1` (stereo unspecified)?
Scp-1 inhibitor: -5.2; STEP inh: -1.9; LMPTP inh: -2.2; Rpn11 inh: 0.4; DNMT1 block: 18.7

What do the screens show for `O=C(Nc1sc2c(c1C(=O)O)CCC2)c1ccccc1`?
Scp-1 inhibitor: 58.1*; STEP inh: 23.1; LMPTP inh: 8.9; Rpn11 inh: -8.7; DNMT1 block: 82.2*; Scp1 confirm: 53.8*; MG interference: -14.8; Scp-1 Tm shift: 6.6*; DNMT1 confirm: 0.2; Beacon interf: 6.8

Results for Cc1nn(-c2ccc([N+](=O)[O-])cc2)c2c1C(c1ccc(OC(F)F)cc1)N1C(=N2)C(=O)Nc2ccccc21 (stereo unspecified) ?
Scp-1 inhibitor: -8.0; STEP inh: 2.7; LMPTP inh: 5.8; Rpn11 inh: 13.7; DNMT1 block: -3.0

What do the screens show for `Cc1ccc(CN2C(=O)N/C(=C\c3cccn3-c3cccc(C(=O)O)c3)C2=O)cc1`?
Scp-1 inhibitor: 64.1*; STEP inh: 5.3; LMPTP inh: 3.6; Rpn11 inh: -5.3; DNMT1 block: 90.7*; Scp1 confirm: 57.2*; MG interference: -19.9; Scp-1 Tm shift: 0.4; DNMT1 confirm: 9.4; Beacon interf: -2.0

How did O=C1C2C(C(=O)N1/N=C/c1cc([N+](=O)[O-])c(O)cc1O)C1C=CC2C12CC2 (stereo unspecified) do in these assays?
Scp-1 inhibitor: 64.2*; STEP inh: 11.9; LMPTP inh: 16.6; Rpn11 inh: -23.4; DNMT1 block: 82.9*; Scp1 confirm: 64.5*; MG interference: -2.7; Scp-1 Tm shift: 5.9*; DNMT1 confirm: 7.3; Beacon interf: -1.2
